Experimental data taken from ChEMBL document CHEMBL4043109, “Dual inhibitors of the human blood-brain barrier drug efflux transporters P-glycoprotein and ABCG2 based on the antiviral azidothymidine” (Bioorg Med Chem, 2017).
Activity calls are given as the source filed them. No cut-off for these calls is given here.

Experiments:
Homo sapiens [1] = species: Homo sapiens; test: Inhibition of P-gp in human MCF7/DX1 cells assessed as increase in calcein-AM accumulation at 500 uM incubated for 10 mins by flow cytometry; format: cell-based
Procedure, shortened: (§1)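 MCF-7/DX1 cells (125,000, in suspension) were incubated at 37 °C for 10 min in BME containing 0.5 μM calcein-AM (final) plus increasing compound concentrations, with DMSO held at 5%. GF120918 1 μM served as positive control. IC50 was taken from mean fluorescence; triplicate.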

[2] = target: T1, Broad substrate specificity ATP-binding cassette transporter ABCG2 (Homo sapiens, UniProt Q9UNQ0); test: Inhibition of ABCG2 in human MCF7/FLV1000 cells assessed as increase in mitoxantrone accumulation at 400 uM incubated for 30 mins by flow cytometry; conditions: 0.5 h
T1 sequence (Q9UNQ0 whole entry): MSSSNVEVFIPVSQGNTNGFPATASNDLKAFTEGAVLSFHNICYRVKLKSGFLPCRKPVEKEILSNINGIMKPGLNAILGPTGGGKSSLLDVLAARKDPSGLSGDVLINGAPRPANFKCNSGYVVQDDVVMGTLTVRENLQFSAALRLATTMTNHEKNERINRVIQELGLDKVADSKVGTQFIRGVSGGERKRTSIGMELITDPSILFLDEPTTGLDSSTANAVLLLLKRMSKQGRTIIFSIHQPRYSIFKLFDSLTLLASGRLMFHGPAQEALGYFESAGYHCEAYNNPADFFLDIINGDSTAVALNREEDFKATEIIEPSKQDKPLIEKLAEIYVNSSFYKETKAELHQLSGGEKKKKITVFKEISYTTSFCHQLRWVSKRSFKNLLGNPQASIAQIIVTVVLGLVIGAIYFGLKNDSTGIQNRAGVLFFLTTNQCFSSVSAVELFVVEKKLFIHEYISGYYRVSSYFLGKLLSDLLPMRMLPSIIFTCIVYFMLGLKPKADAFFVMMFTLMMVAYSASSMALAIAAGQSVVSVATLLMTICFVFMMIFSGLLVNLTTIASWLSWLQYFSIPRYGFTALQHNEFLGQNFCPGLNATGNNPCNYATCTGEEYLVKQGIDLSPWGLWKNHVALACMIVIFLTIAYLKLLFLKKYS

[3] = target: T1, Broad substrate specificity ATP-binding cassette transporter ABCG2; test: Inhibition of ABCG2 in human MCF7/FLV1000 cells assessed as increase in mitoxantrone accumulation at 200 uM incubated for 30 mins by flow cytometry; conditions: 0.5 h
[4] = Inhibition of P-gp in human MCF7/DX1 cells assessed as increase in calcein-AM accumulation incubated for 10 mins by flow cytometry; format: cell-based; conditions: MCF7/DX1, 10 min; procedure, shortened: as §1
[5] = target: T1, Broad substrate specificity ATP-binding cassette transporter ABCG2; test: Inhibition of ABCG2 in human MCF7/FLV1000 cells assessed as increase in mitoxantrone accumulation incubated for 30 mins by flow cytometry
Homo sapiens [6] = species: Homo sapiens; test: Inhibition of P-gp in human MCF7/DX1 cells assessed as increase in calcein-AM accumulation at 400 uM incubated for 10 mins by flow cytometry; format: cell-based; procedure, shortened: as §1
[7] = target: T1, Broad substrate specificity ATP-binding cassette transporter ABCG2; test: Inhibition of human ABCG2 expressed in Sf9 cell membranes assessed as reduction in [125I]-IAAP binding incubated for 20 mins under UV light irradiation and measured after 30 mins by densitometry based photo-affinity labeling assay
Procedure, shortened: (§2)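 Crude Sf9 membranes, from baculovirus infection expressing P-gp (25 µg) or ABCG2 (40 µg), were preincubated 10 min at room temperature in the dark. Buffer was 50 mM Tris pH 7.5 with 1% aprotinin, 1 mM DTT and 2 mM AEBSF. Additions were compound (in DMSO) and [125I]-IAAP, ~2200 Ci/mmol. Controls were 2.5% DMSO and GF120918 (10 µM for P-gp, 20 µM for ABCG2). Samples were UV-irradiated at 365 nm for 20 min on ice, then held 30 min in Laemmli buffer. Bands were resolved on 7.5% SDS-PAGE, autoradiographed and quantified as % of DMSO control to give IC50.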

[8] = target: ATP-dependent translocase ABCB1 (Homo sapiens, UniProt P08183); test: Inhibition of human MDR1 expressed in Sf9 cell membranes assessed as reduction in [125I]-IAAP binding incubated for 20 mins under UV light irradiation and measured after 30 mins by densitometry based photo-affinity labeling assay; procedure, shortened: as §2
Chain of ATP-dependent translocase ABCB1 (P08183 whole entry): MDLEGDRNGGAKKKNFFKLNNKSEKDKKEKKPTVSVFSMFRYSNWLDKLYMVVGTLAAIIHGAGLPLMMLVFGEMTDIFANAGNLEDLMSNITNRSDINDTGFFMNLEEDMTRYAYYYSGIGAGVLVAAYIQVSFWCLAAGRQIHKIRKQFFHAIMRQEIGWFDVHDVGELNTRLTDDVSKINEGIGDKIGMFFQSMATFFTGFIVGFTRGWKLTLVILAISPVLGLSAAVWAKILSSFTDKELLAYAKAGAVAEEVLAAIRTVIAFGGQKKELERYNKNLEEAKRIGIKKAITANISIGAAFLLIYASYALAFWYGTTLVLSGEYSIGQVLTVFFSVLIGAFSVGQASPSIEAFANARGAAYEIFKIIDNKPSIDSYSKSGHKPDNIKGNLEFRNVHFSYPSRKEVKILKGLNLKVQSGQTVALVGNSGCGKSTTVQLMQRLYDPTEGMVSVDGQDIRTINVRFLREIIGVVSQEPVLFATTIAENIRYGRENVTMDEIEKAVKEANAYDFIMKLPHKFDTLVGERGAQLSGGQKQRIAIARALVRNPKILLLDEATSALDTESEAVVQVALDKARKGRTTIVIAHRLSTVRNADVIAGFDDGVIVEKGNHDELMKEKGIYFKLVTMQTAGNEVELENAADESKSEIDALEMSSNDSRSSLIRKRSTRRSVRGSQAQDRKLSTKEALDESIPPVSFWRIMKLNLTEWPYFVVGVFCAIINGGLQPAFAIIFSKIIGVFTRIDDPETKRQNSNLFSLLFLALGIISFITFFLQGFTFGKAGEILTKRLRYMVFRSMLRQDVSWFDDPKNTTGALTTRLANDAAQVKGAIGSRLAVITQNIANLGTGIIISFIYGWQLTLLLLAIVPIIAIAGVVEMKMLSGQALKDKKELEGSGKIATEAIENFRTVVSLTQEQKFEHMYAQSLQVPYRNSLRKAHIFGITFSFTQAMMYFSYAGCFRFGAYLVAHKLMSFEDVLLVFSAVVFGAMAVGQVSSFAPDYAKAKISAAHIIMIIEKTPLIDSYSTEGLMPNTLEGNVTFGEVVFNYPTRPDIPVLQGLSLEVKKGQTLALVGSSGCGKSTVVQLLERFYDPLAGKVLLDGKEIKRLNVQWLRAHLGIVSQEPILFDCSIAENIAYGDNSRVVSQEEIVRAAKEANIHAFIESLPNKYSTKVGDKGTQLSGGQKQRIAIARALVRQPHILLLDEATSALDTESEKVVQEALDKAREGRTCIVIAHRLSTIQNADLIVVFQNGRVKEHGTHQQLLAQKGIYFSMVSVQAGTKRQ

[9] = Cytotoxicity in human MCF7/DX1 cells assessed as cell viability at 2.3 uM incubated for 24 hrs by MTT assay; format: cell-based; conditions: read-out: Activity
Procedure, shortened: (§3)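 MTT viability assay on MCF-7/FLV1000 (ABCG2-overexpressing, grown with 1000 nM flavopiridol) and MCF-7/DX1 (P-gp-overexpressing, grown with 1 μM doxorubicin) cells. Cells were exposed for 24 h to increasing dimer concentrations. Viability is the absorbance of treated cells relative to untreated cells.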

[10] = Cytotoxicity in human MCF-7 FLV1000 cells assessed as cell viability at […] uM incubated for 24 hrs by MTT assay; format: cell-based; conditions: read-out: Activity
[11] = Cytotoxicity in human MCF-7 FLV1000 cells assessed as cell viability at 40 uM incubated for 24 hrs by MTT assay; format: cell-based; conditions: read-out: Activity; procedure, shortened: as §3
[12] = Cytotoxicity in human MCF7/DX1 cells assessed as cell viability at 2 uM incubated for 24 hrs by MTT assay; format: cell-based; conditions: read-out: Activity; procedure, shortened: as §3

Q: With Cc1cn([C@H]2C[C@H](N=[N+]=[N-])[C@@H](CO)O2)c(=O)[nH]c1=O [ZIDOVUDINE] as the molecule, how does the inhibition (Homo sapiens [1]) read?
A: inactive

Q: And the “inhibition (INH)” value [2]?
A: Not Active

Q: Which “inhibition (INH)” value [3] does the source give for Cc1cn([C@H]2C[C@H](N=[N+]=[N-])[C@@H](COC(=O)CCCCCC(=O)OC[C@H]3O[C@@H](n4cc(C)c(=O)[nH]c4=O)C[C@@H]3N=[N+]=[N-])O2)c(=O)[nH]c1=O here?
A: Not Active

Q: And the IC50 [4]?
A: > 200 µM

Q: What does the source list for Cc1cn([C@H]2C[C@H](N=[N+]=[N-])[C@@H](COC(=O)CCCCCCCCC(=O)OC[C@H]3O[C@@H](n4cc(C)c(=O)[nH]c4=O)C[C@@H]3N=[N+]=[N-])O2)c(=O)[nH]c1=O?
A: IC50 [5]: 28.2 µM; IC50 [4]: 11.3 µM

Q: Which results are given for Cc1cn([C@H]2C[C@H](N=[N+]=[N-])[C@@H](COC(=O)CCC(=O)OC[C@H]3O[C@@H](n4cc(C)c(=O)[nH]c4=O)C[C@@H]3N=[N+]=[N-])O2)c(=O)[nH]c1=O?
A: inhibition (INH) [3]: Not Active; inhibition (Homo sapiens [6]): inactive

Q: For Cc1cn([C@H]2C[C@H](N=[N+]=[N-])[C@@H](COC(=O)CCCCCCCCCCC(=O)OC[C@H]3O[C@@H](n4cc(C)c(=O)[nH]c4=O)C[C@@H]3N=[N+]=[N-])O2)c(=O)[nH]c1=O, which IC50 [7] is on record?
A: 4.3 µM

Q: What about the “inhibition (INH)” value ([7]; human, 20 min) of the same molecule?
A: Dose-dependent effect

Q: What about the IC50 [8] of the same molecule?
A: 9.3 µM

Q: What about the “inhibition (INH)” value ([8]; human, 20 min) of the same molecule?
A: Dose-dependent effect

Q: What about the IC50 [5] of the same molecule?
A: 11.5 µM

Q: What about the IC50 [4] of the same molecule?
A: 2.3 µM

Q: And the viability at 24 h, 2.3 µM [9]?
A: > 95%

Q: What about the viability at 24 h, 11.5 µM [10] of the same molecule?
A: > 95%

Q: For Cc1cn([C@H]2C[C@H](N=[N+]=[N-])[C@@H](COC(=O)CCCCCCCCCCCCC(=O)OC[C@H]3O[C@@H](n4cc(C)c(=O)[nH]c4=O)C[C@@H]3N=[N+]=[N-])O2)c(=O)[nH]c1=O, which IC50 [5] is on record?
A: 13.3 µM

Q: What about the viability at 24 h, 40 µM [11] of the same molecule?
A: 60%

Q: What about the IC50 [4] of the same molecule?
A: 2 µM

Q: What about the viability at 24 h, 2 µM [12] of the same molecule?
A: > 95%

Q: And the viability at 24 h, 13.3 µM [10]?
A: > 95%
